PubChem BioAssay
Calls of active or inactive are those of the source.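 Rule for the calls, unless noted: active = Her2 level under about 52% in both replicate screens, with viability over 70% of control (limit read from the data); inconclusive = Her2 under the limit in one screen only, or viability under 70%; inactive = Her2 level above the set limit.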

Key:
[1] = Her2 expression decrease, cell viability multiplex – SKBR3 breast tumor cells, AlphaScreen, ATP viability, primary screen (AID 461); conditions: SKBR3 Her2 protein level, 18-24 h, measured here: SKBR3 viability, ATP luminescence, at 10 µM;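 for Her2 level: lower value means less Her2 protein in the cells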;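 for viability: percent of carrier control wells set as 100% viability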
[2] = target: Receptor tyrosine-protein kinase erbB-2 (Homo sapiens) (UniProt P04626); experiment: as above; conditions: 18-24 h, at 10 µM, stronger effect = lower value
[3] = reduced viability of SK-BR-3 breast cancer cells – cell-based, 24 h, human, pilot screen (AID 572;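 active = viability at or below 10% of carrier control in both of two separate runs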;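 note: compound exposure lasted between 18 and 24 h rather than exactly 24 h; 100% = carrier-treated control wells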); conditions: SK-BR-3 viability, CellTiter-Glo luminescence, at 10 µM, stronger effect = lower value
[4] = H69AR cell proliferation blockers – human, duplicate replicates, primary screen (AID 580;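 active = viability at or under a set limit in both replicates, limit being median viability minus 3 SD, cut at about 48% in these data, passing the limit was not always enough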;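 note: 100% = mean luminescence of untreated wells and 0% = no signal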); conditions: H69AR lung tumor cells viability, ATP luminescence, 72 h; at 10 µM; stronger effect = lower value
[5] = MRP1 drug-resistance reversers in H69AR cells – cell-based, doxorubicin co-treatment, pilot screen (AID 601;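 active = viability loss from added drug above about 55%, and viability with drug at most 40%, in both replicates, limit read from the data, passing the limit was not always enough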); conditions: CellTiter-Glo, 72 h, at 10 µM; for differential viability (reversal): stronger effect = higher value
[6] = yeast transport mutant growth inhibition pilot in 384-well plates, post-Golgi transport modulator project (AID 636; in the data active = inhibition above about 31%); conditions: absorbance 615 nm, about 18 h, stronger effect = higher value
[7] = growth suppression of yeast trafficking mutant, preliminary HTS, modulators of trafficking downstream of Golgi apparatus project, 1536-format plate, OD 615 nm (AID 637; in the data active = inhibition above about 30%); conditions: yeast transport mutant growth, absorbance 615 nm, 18 h; stronger effect = higher value
[8] = HUVEC growth inhibition – cell-based, human, primary screen (AID 575;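 active = viability at or below 30% in both replicate assays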;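 note: 100% = median of untreated cell wells with 0.1% DMSO on each plate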); conditions: HUVEC proliferation, CellTiter-Glo luminescence, 72 h; at 10 µM; stronger effect = lower value
Summary of the method: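 Test system: primary human umbilical vein endothelial cells. Quantity: 1250 cells/well. Compound: single 10 µM dose, 0.1% DMSO, from 5x medium stock. Timing: 72 h treatment at 37 °C. Detection: ATP-based CellTiter-Glo luminescent read. Benchmarks: vehicle and MePR control wells. Format: 384-well plates coated with collagen.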

[9] = H69AR cells + 2 uM doxorubicin, measured here: viability with 2 uM doxorubicin, stronger effect = lower value
[10] = H69AR cells, compound alone cytotoxicity

Chain of Receptor tyrosine-protein kinase erbB-2 (Homo sapiens) (P04626 whole entry, looked up): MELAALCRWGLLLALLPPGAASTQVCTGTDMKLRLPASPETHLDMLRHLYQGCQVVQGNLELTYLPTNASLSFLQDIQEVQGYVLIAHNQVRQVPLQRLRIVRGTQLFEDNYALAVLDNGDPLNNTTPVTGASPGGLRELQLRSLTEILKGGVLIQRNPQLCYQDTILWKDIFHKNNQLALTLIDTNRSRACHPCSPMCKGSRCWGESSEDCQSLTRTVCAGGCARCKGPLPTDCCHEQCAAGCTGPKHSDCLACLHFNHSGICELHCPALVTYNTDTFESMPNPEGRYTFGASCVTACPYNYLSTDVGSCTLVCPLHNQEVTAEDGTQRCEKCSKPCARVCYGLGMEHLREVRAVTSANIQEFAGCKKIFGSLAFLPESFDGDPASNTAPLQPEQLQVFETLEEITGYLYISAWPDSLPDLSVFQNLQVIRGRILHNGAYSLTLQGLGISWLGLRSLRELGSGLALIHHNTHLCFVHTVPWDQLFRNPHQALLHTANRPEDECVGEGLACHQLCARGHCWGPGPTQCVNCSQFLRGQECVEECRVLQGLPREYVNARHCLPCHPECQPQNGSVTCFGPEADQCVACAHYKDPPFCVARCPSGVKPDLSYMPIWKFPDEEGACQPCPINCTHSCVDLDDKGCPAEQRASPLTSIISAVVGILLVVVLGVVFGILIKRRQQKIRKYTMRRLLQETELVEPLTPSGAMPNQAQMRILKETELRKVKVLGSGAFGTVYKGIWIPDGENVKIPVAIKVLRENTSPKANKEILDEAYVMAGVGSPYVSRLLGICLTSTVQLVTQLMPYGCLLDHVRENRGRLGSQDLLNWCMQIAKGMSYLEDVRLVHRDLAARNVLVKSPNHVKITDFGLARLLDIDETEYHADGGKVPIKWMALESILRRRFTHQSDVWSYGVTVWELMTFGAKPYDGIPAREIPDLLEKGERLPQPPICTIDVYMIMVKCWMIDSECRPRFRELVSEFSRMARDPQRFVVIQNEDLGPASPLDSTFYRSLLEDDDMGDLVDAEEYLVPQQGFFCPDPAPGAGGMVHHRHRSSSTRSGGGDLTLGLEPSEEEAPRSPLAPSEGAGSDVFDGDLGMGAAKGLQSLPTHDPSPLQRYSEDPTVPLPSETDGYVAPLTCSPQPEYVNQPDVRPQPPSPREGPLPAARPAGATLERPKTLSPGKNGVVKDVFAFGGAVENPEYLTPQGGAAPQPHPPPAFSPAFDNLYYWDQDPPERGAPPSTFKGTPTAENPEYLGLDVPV

CCOC(=O)c1cnn(-c2ncnc3c2cnn3Cc2ccccc2)c1N
viability [1]: 99.5%
Her2 level [2]: 84.5% (inactive)
viability [3]: 99.5% (inactive)
viability [4]: 17.2% (active)
differential viability (reversal) ([5]; H69AR cells + 2 uM doxorubicin): -14.3% (inactive)
viability [5, 9]: 31.5%
viability [5, 10]: 17.2%
inhibition [6]: -5.33% (inactive)
inhibition [7]: -2.58% (inactive)

CC(C)Cc1nc(N2CCN(C(=O)c3ccco3)CC2)c(C#N)c2c1CCC2
viability [1]: 172%
Her2 level [2]: 93% (inactive)
viability [3]: 172% (inactive)
viability [4]: 84.5% (inactive)
differential viability (reversal) ([5]; H69AR cells + 2 uM doxorubicin): 2.99% (inactive)
viability [5, 9]: 81.5%
viability [5, 10]: 84.5%
inhibition [6]: -6.71% (inactive)
inhibition [7]: 1.15% (inactive)

CCn1cc(C(=O)OCC(=O)OC2CC(C)CCC2C(C)C)c(=O)c2ccc(C)nc21 (stereo unspecified)
viability [1]: 94.5%
Her2 level [2]: 67.5% (inactive)
viability [3]: 94.5% (inactive)
viability [8]: 35.3% (inactive)
differential viability (reversal) ([5]; H69AR cells + 2 uM doxorubicin): -1.67% (inactive)
viability [5, 9]: 46.3%
viability [5, 10]: 44.7%
inhibition [6]: 78.4% (active)
inhibition [7]: -1.45% (inactive)

CCOC(=O)c1c(C)[nH]c(C(=O)COC(=O)c2ccc(F)c(S(=O)(=O)N3CCOCC3)c2)c1C
viability [1]: 88.5%
Her2 level [2]: 79.5% (inactive)
viability [3]: 88.5% (inactive)
viability [8]: 62.4% (inactive)
differential viability (reversal) ([5]; H69AR cells + 2 uM doxorubicin): 11.4% (inactive)
viability [5, 9]: 52.5%
viability [5, 10]: 63.9%
inhibition [6]: -5.47% (inactive)
inhibition [7]: -1.97% (inactive)

CCOC(=O)C1=C(N)c2ccccc2CC1C(C)C (stereo unspecified)
viability [1]: 85.5%
Her2 level [2]: 78% (inactive)
viability [3]: 85.5% (inactive)
viability [4]: 72% (inactive)
differential viability (reversal) ([5]; H69AR cells + 2 uM doxorubicin): -4.15% (inactive)
viability [5, 9]: 76.1%
viability [5, 10]: 72%
inhibition [6]: -5.34% (inactive)
inhibition [7]: -1.9% (inactive)

CC(C)C[C@H]1C(=O)N2CCC[C@H]2[C@]2(O)O[C@](NC(=O)[C@@H]3C=C4c5cccc6[nH]c(Br)c(c56)CC4N(C)C3)(C(C)C)C(=O)N12 (stereo partly specified)
viability [1]: 138%
Her2 level [2]: 71% (inactive)
viability [3]: 138% (inactive)
viability [4]: 84.2% (inactive)
differential viability (reversal) ([5]; H69AR cells + 2 uM doxorubicin): 11.8% (inactive)
viability [5, 9]: 72.4%
viability [5, 10]: 84.2%

CCOC(=O)c1ccc(N2C(=O)CC(Sc3nnc(C)s3)C2=O)cc1 (stereo unspecified)
viability [1]: 103%
Her2 level [2]: 100% (inactive)
viability [3]: 103% (inactive)
viability [8]: 102% (inactive)
differential viability (reversal) ([5]; H69AR cells + 2 uM doxorubicin): 4.82% (inactive)
viability [5, 9]: 46.2%
viability [5, 10]: 51%
inhibition [6]: -8.4% (inactive)
inhibition [7]: -6.67% (inactive)

CCOc1ccc2nc(NC(=O)CSc3nc4ccccc4c(=O)n3Cc3ccco3)sc2c1
viability [1]: 82.5%
Her2 level [2]: 84% (inactive)
viability [3]: 82.5% (inactive)
viability [4]: 45.2% (active)
differential viability (reversal) ([5]; H69AR cells + 2 uM doxorubicin): -0.105% (inactive)
viability [5, 9]: 45.4%
viability [5, 10]: 45.2%
inhibition [6]: -5.95% (inactive)
inhibition [7]: -1.97% (inactive)

COc1ccc(N2CCN(Cc3cc(=O)oc4cc(C)c(Cl)c(C)c34)CC2)cc1
viability [1]: 93.5%
Her2 level [2]: 83.5% (inactive)
viability [3]: 93.5% (inactive)
viability [8]: 84.1% (inactive)
differential viability (reversal) ([5]; H69AR cells + 2 uM doxorubicin): -1.03% (inactive)
viability [5, 9]: 75.8%
viability [5, 10]: 74.8%
inhibition [6]: -7.33% (inactive)
inhibition [7]: 1.9% (inactive)

Cc1ccc(NC(=O)c2oc3ccc(S(=O)(=O)N4CCOCC4)cc3c2C)cc1C
viability [1]: 91%
Her2 level [2]: 83.5% (inactive)
viability [3]: 91% (inactive)
viability [8]: 51.6% (inactive)
differential viability (reversal) ([5]; H69AR cells + 2 uM doxorubicin): -5.16% (inactive)
viability [5, 9]: 48.6%
viability [5, 10]: 43.4%
inhibition [6]: -5.26% (inactive)
inhibition [7]: 2.54% (inactive)

ON=C1/C(=N\O)CC2(C/C1=N/O)OCCO2
viability [1]: 89%
Her2 level [2]: 113% (inactive)
viability [3]: 89% (inactive)
viability [4]: 86.9% (inactive)
differential viability (reversal) ([5]; H69AR cells + 2 uM doxorubicin): -0.75% (inactive)
viability [5, 9]: 87.7%
viability [5, 10]: 86.9%
inhibition [6]: -8.27% (inactive)
inhibition [7]: -2.1% (inactive)

Cc1cccc(NC(=O)c2cc(NC(=O)c3ccco3)ccc2N2CCCCC2)c1
viability [1]: 85%
Her2 level [2]: 80.5% (inactive)
viability [3]: 85% (inactive)
viability [4]: 65.9% (inactive)
differential viability (reversal) ([5]; H69AR cells + 2 uM doxorubicin): 17.8% (inactive)
viability [5, 9]: 48%
viability [5, 10]: 65.9%
inhibition [6]: -4.4% (inactive)
inhibition [7]: 2.46% (inactive)

CSc1nc(N)nc(SCCS(=O)(=O)c2ccc(Cl)cc2)c1C#N
viability [1]: 90.5%
Her2 level [2]: 68% (inactive)
viability [3]: 90.5% (inactive)
viability [8]: 56.6% (inactive)
differential viability (reversal) ([5]; H69AR cells + 2 uM doxorubicin): -7.24% (inactive)
viability [5, 9]: 34.2%
viability [5, 10]: 26.9%
inhibition [6]: -3.47% (inactive)
inhibition [7]: -3.65% (inactive)

Cc1nn(-c2nc3ccccc3s2)c(C)c1Oc1ccccc1O
viability [1]: 102%
Her2 level [2]: 79.5% (inactive)
viability [3]: 102% (inactive)
viability [8]: 20.3% (active)
differential viability (reversal) ([5]; H69AR cells + 2 uM doxorubicin): -6.93% (inactive)
viability [5, 9]: 67%
viability [5, 10]: 60%
inhibition [6]: -6.13% (inactive)
inhibition [7]: -0.63% (inactive)

COc1ccc(CC(=O)NCc2cccs2)cc1
viability [1]: 90%
Her2 level [2]: 103% (inactive)
viability [3]: 90% (inactive)
viability [8]: 60.6% (inactive)
differential viability (reversal) ([5]; H69AR cells + 2 uM doxorubicin): -17.3% (inactive)
viability [5, 9]: 77.9%
viability [5, 10]: 60.5%
inhibition [6]: -4% (inactive)
inhibition [7]: -8.03% (inactive)

CCOC(=O)c1cnc(-n2nc(C)cc2C)nc1NC(C)c1ccccc1 (stereo unspecified)
viability [1]: 153%
Her2 level [2]: 65% (inactive)
viability [3]: 153% (inactive)
viability [4]: 10.1% (active)
differential viability (reversal) ([5]; H69AR cells + 2 uM doxorubicin): -1.17% (inactive)
viability [5, 9]: 11.3%
viability [5, 10]: 10.1%
inhibition [6]: -3.16% (inactive)
inhibition [7]: 14.3% (inactive)

COc1ccc(/C=N/n2cc(-c3ccc(OC)cc3)nc2N)cc1
viability [1]: 85%
Her2 level [2]: 99% (inactive)
viability [3]: 85% (inactive)
viability [8]: 82.5% (inactive)
differential viability (reversal) ([5]; H69AR cells + 2 uM doxorubicin): -10.3% (inactive)
viability [5, 9]: 63.6%
viability [5, 10]: 53.3%
inhibition [6]: -1.41% (inactive)
inhibition [7]: -8% (inactive)
